Measured values as given in ChEMBL document CHEMBL4321820, “Identification and Optimization of Mechanism-Based Fluoroallylamine Inhibitors of Lysyl Oxidase-like 2/3” (J Med Chem, 2019).
Activity calls are given as the source filed them. The rule behind the calls is not given here.

Tests used:
[1] = test system: Mus musculus; test: Antifibrotic activity in CCl4-induced BALB/c mouse model of liver fibrosis assessed as reduction in liver fibrosis area at 2 mg/ml, po administered every 2 day for 6 weeks by alpha-SMA staining based microscopy; type: functional, organism-based
In short: (§1)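 Female BALB/c mice given CCl4 i.p. (1 mL/kg of 25% CCl4 in olive oil) twice weekly for 6 weeks, killed 48 h after the last dose. The 2 mg/mL treatment was given in drinking water ad libitum, changed every second day, for 6 weeks (n=15). One liver lobe was formalin-fixed and stained for Picro Sirius Red or α-SMA. Slides were scanned at 20X. Fibrotic area is given as % of total liver area, mean ± SEM. One-way ANOVA with Dunnett's test vs CCl4 + vehicle.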

[2] = test system: Mus musculus; test: Increase in plasma ALT level in CCl4-induced BALB/c mouse model of liver fibrosis at 2 mg/ml, po administered every 2 day for 6 weeks; type: ADME, organism-based; conditions: in vivo
In short: (§2)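 Female BALB/c mice given CCl4 i.p. (1 mL/kg of 25% CCl4 in olive oil) twice weekly for 6 weeks, killed 48 h after the last dose. The 2 mg/mL treatment was given in drinking water ad libitum, changed every second day, for 6 weeks (n=15). ALT and AST were measured in plasma.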

[3] = test system: Mus musculus; test: Increase in plasma AST level in CCl4-induced BALB/c mouse model of liver fibrosis at 2 mg/ml, po administered every 2 day for 6 weeks; type: ADME, organism-based; conditions: in vivo; in short: as §2
[4] = target: T1, Protein-lysine 6-oxidase (Bos taurus, UniProt P33072); test: Inhibition of LOX in bovine aorta using putrescine as substrate preincubated with enzyme for 30 mins followed by substrate addition and measured every 2.5 mins for 30 mins by Amplex-Red oxidation assay; type: tissue-based; conditions: read-out: pIC50 (converted)
T1 sequence (P33072 whole entry): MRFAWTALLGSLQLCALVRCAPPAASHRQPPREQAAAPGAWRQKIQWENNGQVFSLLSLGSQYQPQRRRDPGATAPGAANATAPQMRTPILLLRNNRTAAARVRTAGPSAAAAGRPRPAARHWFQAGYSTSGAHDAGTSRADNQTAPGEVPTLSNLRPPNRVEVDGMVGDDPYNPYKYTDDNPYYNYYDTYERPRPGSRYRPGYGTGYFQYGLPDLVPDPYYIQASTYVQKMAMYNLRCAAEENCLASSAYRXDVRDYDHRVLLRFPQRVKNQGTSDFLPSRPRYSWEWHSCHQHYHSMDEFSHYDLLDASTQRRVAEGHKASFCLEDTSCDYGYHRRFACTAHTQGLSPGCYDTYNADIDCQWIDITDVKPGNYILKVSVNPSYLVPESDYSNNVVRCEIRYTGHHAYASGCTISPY
In short: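 LOX extracted from calf aorta after PBS washing with 4 M urea/50 mM borate pH 8.2, concentrated on 10 kDa filters into 1.2 M urea/borate with protease inhibitors. Preincubated 30 min at 37 °C with compound, then Amplex Red/HRP with 10 mM putrescine; fluorescence read every 2.5 min for 30 min.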

[5] = test system: Mus musculus; test: Antifibrotic activity in CCl4-induced BALB/c mouse model of liver fibrosis assessed as liver fibrosis area at 2 mg/ml, po administered every 2 day for 6 weeks by picro-sirius red staining based microscopy; type: functional, organism-based; in short: as §1
[6] = target: T2, Lysyl oxidase homolog 2 (Homo sapiens) (UniProt Q9Y4K0); test: Substrate competitive inhibition of recombinant human C-terminal His-tagged […] (1-774 residues) expressed in mouse myeloma cells using different concentrations of putrescine as substrate preincubated with enzyme for 30 mins followed by substrate addition and measured every 2.5 mins for 30 mins by substrate competition based Amplex-Red oxidation assay
T2 sequence (whole entry): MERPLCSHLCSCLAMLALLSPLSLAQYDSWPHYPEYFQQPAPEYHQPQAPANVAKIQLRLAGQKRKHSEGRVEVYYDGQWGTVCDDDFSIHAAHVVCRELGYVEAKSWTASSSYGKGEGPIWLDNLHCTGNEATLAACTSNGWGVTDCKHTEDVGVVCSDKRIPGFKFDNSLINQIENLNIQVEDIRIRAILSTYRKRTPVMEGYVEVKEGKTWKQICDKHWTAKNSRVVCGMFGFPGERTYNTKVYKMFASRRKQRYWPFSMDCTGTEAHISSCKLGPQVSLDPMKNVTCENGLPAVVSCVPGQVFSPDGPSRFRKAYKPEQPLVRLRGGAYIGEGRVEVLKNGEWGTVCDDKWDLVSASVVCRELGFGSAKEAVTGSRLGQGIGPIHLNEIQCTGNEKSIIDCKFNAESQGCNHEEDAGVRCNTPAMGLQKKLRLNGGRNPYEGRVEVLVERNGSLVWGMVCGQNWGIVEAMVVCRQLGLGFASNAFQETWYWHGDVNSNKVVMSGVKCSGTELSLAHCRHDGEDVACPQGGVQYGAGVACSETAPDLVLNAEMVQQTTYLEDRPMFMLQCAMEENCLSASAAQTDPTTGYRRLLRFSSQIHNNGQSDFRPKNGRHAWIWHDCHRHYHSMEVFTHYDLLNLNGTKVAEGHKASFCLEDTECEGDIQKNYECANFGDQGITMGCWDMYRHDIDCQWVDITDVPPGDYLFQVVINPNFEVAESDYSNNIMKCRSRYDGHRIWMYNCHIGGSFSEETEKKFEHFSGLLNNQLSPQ
In short: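 Recombinant LOXL2 incubated with inhibitor plus a range of putrescine concentrations before the reaction mix was added (120 µM Amplex Red, 1.5 U/mL HRP). Buffer was 1.2 M urea, 50 mM sodium borate, pH 8.2. Fluorescence (ex 565/em 590 nm) read every 2.5 min for 30 min at 37 °C.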

[7] = target: T2, Lysyl oxidase homolog 2 (Homo sapiens); test: Inhibition of recombinant human LOXL2 assessed as inhibition of collagen cross linking compound replenishment for 5 days and measured on day 7 by UPLC-ESI-MS/MS analysis
[8] = Selectivity index, ratio of IC50 for recombinant human C-terminal His-tagged […] (1-774 residues) expressed in mouse myeloma cells to IC50 for LOX in bovine aorta
[9] = target: T2, Lysyl oxidase homolog 2 (Homo sapiens); test: Time-dependent inhibition of recombinant human C-terminal His-tagged […] (1-774 residues) expressed in mouse myeloma cells assessed as inactivation constant using putrescine as substrate by kitz-wilson plot analysis
In short: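 Recombinant human LOXL2 preincubated with inhibitor for varying times at 37 °C, then 5 mM putrescine added with 120 µM Amplex Red and 1.5 U/mL HRP. Buffer was 1.2 M urea, 50 mM sodium borate, pH 8.2. Fluorescence read every 2.5 min for 30 min. Apparent Ki and kinact derived by Kitz–Wilson analysis.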

[10] = species on record: Homo sapiens; test: Displacement of [3H]PK11195 from human recombinant peripheral benzodiazepine receptor at 10 uM incubated for 15 mins by scintillation counting method
In short: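 Single-concentration screen at 10 µM in a panel of 119 enzyme and receptor targets under standard conditions; >50% inhibition of radioligand binding counted as a hit.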

[11] = target: T2, Lysyl oxidase homolog 2 (Homo sapiens); test: Inhibition of recombinant human C-terminal His-tagged […] (1-774 residues) expressed in mouse myeloma cells at 10XIC50 preincubated with bound enzyme for 30 mins followed by drug wash-out and later incubated with putrescine substrate and measured after 30 mins by Amplex-Red oxidation assay; type: cell-based
[12] = target: T2, Lysyl oxidase homolog 2 (Homo sapiens); test: Irreversible inhibition of recombinant human C-terminal His-tagged […] (1-774 residues) expressed in mouse myeloma cells assessed as maximal inhibition at 30XIC50 incubated for 60 mins followed by 100-fold dilution prior to addition of putrescine as substrate and measured after 30 mins by jump dilution assay based Amplex-Red oxidation assay relative to control
In short: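 LOXL2 soaked 60 min at 37 °C with inhibitor at 30× IC50. Diluted 50-fold in assay buffer (1.2 M urea, 50 mM borate, pH 8.2), then 1:2 with reaction mix of Amplex Red 120 µM, HRP 1.5 U/mL and putrescine. Read out 30 min after substrate addition (ex 565/em 590, 37 °C). Percent activity followed over time after dilution.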

Compound | inhibition [1] | Activity [2] | Activity [3] | IC50 [4] | inhibition [5] | inhibition [6] | inhibition [7] | IC50 ratio [8] | Kinact [9] | inhibition [10] | inhibition [11] | Imax [12]
N#CCCN | Active | Toxic | Toxic | 2000 nM | inactive | – | – | – | – | – | – | –
Cc1c(-c2cccc(S(=O)(=O)N(C)C)c2)c2cc(C(=O)O)ccc2n1C/C(F)=C/CN | – | – | – | – | – | Active | Dose-dependent effect | > 300 | 0.89 min⁻¹ | > 50% | Active | > 80%
